The source of these data is ChEMBL document CHEMBL1149211, “Synthesis of 1,7-annulated indoles and their applications in the studies of cyclin dependent kinase inhibitors” (Bioorg Med Chem Lett, 2004).

For orientation: IC50 means the concentration that gives 50% inhibition. Read a low IC50 as greater potency in that assay. In general, inhibition refers to the percentage by which the read-out fell short of the control.

Series [1] is described as follows: Solubility measured in 10% solution in EtOH. It counts as physicochemical. As to conditions: read-out: S. The method, boiled down: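 Solubility determined in 10% solutol in ethanol.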
In series [2] the target is T1, Cyclin-dependent kinase 4/cyclin D1 (Homo sapiens, UniProt P11802). In words: Inhibition of Cyclin D1-cyclin-dependent kinase 4. It counts as protein-complex assay. Put shortly: (§1)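 Cyclin D1/CDK4 enzyme inhibition determined by measuring phosphorylation of Rb protein; staurosporine included as standard; IC50 derived.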
T1 sequence (P11802 whole entry): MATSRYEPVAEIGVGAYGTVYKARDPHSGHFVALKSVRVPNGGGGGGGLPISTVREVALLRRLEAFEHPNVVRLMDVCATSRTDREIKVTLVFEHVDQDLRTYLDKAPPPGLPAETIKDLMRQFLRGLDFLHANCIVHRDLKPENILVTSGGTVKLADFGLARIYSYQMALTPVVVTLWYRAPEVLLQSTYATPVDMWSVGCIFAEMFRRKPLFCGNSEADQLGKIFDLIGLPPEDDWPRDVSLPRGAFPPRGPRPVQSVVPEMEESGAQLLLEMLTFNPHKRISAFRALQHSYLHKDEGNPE
T1 sequence (P24385 whole entry, further chain): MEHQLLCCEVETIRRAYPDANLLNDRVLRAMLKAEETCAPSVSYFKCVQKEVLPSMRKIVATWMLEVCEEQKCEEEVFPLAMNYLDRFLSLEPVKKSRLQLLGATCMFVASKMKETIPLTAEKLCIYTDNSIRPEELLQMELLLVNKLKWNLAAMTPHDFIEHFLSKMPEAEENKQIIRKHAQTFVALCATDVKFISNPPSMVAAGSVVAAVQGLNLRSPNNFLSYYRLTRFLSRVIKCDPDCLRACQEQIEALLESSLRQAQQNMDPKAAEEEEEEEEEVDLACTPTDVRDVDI
Series [3] addresses Cyclin-dependent kinase 2/cyclin E (Homo sapiens, UniProt P24941). The experiment in a line: Inhibition of Cyclin E-cyclin-dependent kinase 2 mediated RbING-phosphorylation. In kind it is protein-complex assay. Put shortly:
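Cyclin E/CDK2 enzyme assay following substrate phosphorylation, with Rb^ING as substrate; staurosporine run as standard; IC50 reported.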

Series [4] concerns HCT-116. The experiment in a line: Antiproliferative activity against HCT116 (human colon carcinoma) cell line. It counts as functional, cell-based.
In series [5] the target is Cyclin-dependent kinase 4 (Homo sapiens) (UniProt P11802). In words: Inhibition of CDK4-specific Rb-S780 phosphorylation of HCT116 cells at 2xIC50 for 24 hr. In kind it is functional, cell-based. The note with it: HCT-116. The method, boiled down: (§2)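 HCT-116 colon carcinoma cells treated 24 h with compound at 1× and 2× its antiproliferation IC50; Rb phosphorylation at Ser780 measured by Western blot with phospho-specific antibody; value expressed as % pRb inhibition.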
Sequence of Cyclin-dependent kinase 4 (Homo sapiens) (P11802 whole entry): as the sequence (P11802 whole entry) above

For series [6] the target is unchanged. In words: Inhibition of CDK4-specific Rb-S780 phosphorylation of HCT116 cells at 1xIC50 for 24 hr. In kind it is functional, cell-based. The note with it: HCT-116. Put shortly: as §2
Series [7] relates to HCT-116. In words: G1 cell cycle arrest (fold increase over control) in HCT116 cells at 3*IC50. In kind it is functional, Homo sapiens. Put shortly:
(§3)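 HCT-116 cells exposed to compound for 24 h, then analysed by flow cytometry; G1 arrest expressed as fold increase of G1 population over untreated control.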

For series [8], the system named is HCT-116. In words: G1 cell cycle arrest (fold increase over control) in HCT116 cells at IC50. In kind it is functional, Homo sapiens. Put shortly: as §3
In another series the test system is NCI-H460. In words: Antiproliferative activity against NCIH-460 (human lung) cell line. In kind it is functional, cell-based.
Series [9] has as its target cAMP-dependent protein kinase (PKA) (Homo sapiens, UniProt P22694+P17612+P22612). In words: Inhibition of protein kinase A mediated histone phosphorylation. It counts as protein assay. The method, boiled down:
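PKA enzyme assay measuring phosphorylation of histone substrate; staurosporine used as standard; IC50 reported.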

In series [10] the target is T1, Cyclin-dependent kinase 4/cyclin D1. In words: Inhibition of Cyclin D1-cyclin-dependent kinase 4 mediated Rb21-phosphorylation. In kind it is protein-complex assay. As to conditions: in the assay text read “RbING-phosphorylation” for “Rb21-phosphorylation”. Put shortly: as §1

The structures appear in SMILES notation. In brackets after ≈: the same amount, converted by molar mass.

In the case of `COc1ccc2c(c1)[nH]c1c2c2c(c3c4cccc5c4n(c13)CC(CO)C5)C(=O)NC2=O` (stereo not given), the solubility in series [1] was found to be 490 µg/mL (≈ 1150 µM). The IC50 was 15 nM in [2]; 284 nM in series [3]; 1830 nM in the series with HCT-116 [4]; 1960 nM in the series on NCI-H460; over 2000 nM in series [9]. In addition, the inhibition in series [5] worked out at 77%; in series [6], 69%. For the same molecule, the Fold increase in the series on HCT-116 [7] worked out at 2; in the series on HCT-116 [8] it was 1.8.
As for `O=C1NC(=O)c2c1c1c3ccc(F)cc3[nH]c1c1c2c2cccc3c2n1C(CO)CC3` (stereo not given), in series [1], the solubility is 620 µg/mL (≈ 1500 µM). The IC50 in [2] was found to be 2 nM; in series [3], 79 nM; in the series on HCT-116 [4], 820 nM; with NCI-H460, 260 nM; in series [9], 3020 nM. Moreover, the Fold increase worked out at 2.12 in the series with HCT-116 [7] and 1.7 in the series with HCT-116 [8].
`O=C1NC(=O)c2c1c1c3ccccc3[nH]c1c1c2c2cccc3c2n1CCC3CO` (stereo not given): the IC50 in series [2] was 31 nM; in the series on HCT-116 [4] it was 370 nM; with NCI-H460, 540 nM; in series [9], over 2000 nM. The inhibition in series [5] came out at 23%; in [6], 0%. Besides, the Fold increase is given as 1.44 with HCT-116 [7] and 1.17 in the series with HCT-116 [8].
Take `O=C1NC(=O)c2c1c1c3ccccc3ccc1c1c2c2cccc3c2n1CCC3CO` (stereo not given): the IC50 in series [2] is 210 nM; with HCT-116 [4], 1250 nM; in the series with NCI-H460 it was 1720 nM; in [9], over 2000 nM. Besides, the Fold increase with HCT-116 [7] stood at 1.3; in the series on HCT-116 [8], 1.2.
`O=C1NC(=O)c2c1c1c3ccccc3[nH]c1c1c2c2cccc3c2n1CC(CO)CC3` (stereo not given): the solubility in series [1] is 1070 µg/mL (≈ 2610 µM). The IC50 in series [2] came to 126 nM; in the series on HCT-116 [4] it was 540 nM; in the series with NCI-H460, 330 nM. In addition, the inhibition amounted to 85% in [5] and 71% in series [6]. The Fold increase is on record as 1.9 in the series with HCT-116 [7] and 1.8 in the series on HCT-116 [8].
In the case of `O=C1NC(=O)c2c1c1c3ccc(Br)cc3[nH]c1c1c2c2cccc3c2n1CC(CO)C3` (stereo not given), the solubility in series [1] amounted to 830 µg/mL (≈ 1750 µM). The IC50 in series [2] is 10 nM; in series [3], over 2000 nM; in the series on HCT-116 [4] it was 500 nM; with NCI-H460 it was 360 nM; in series [9] it was over 2000 nM. In addition, the inhibition in [5] was 74%; in series [6], 56%. The Fold increase in the series on HCT-116 [8] amounted to 1.6.
As for `O=C1NC(=O)c2c1c1c3ccc(C(F)(F)F)cc3[nH]c1c1c2c2cccc3c2n1CC(CO)C3` (stereo not given), the solubility in series [1] worked out at 4810 µg/mL (≈ 10400 µM). Besides, the 50% inhibitory concentration (IC50) in series [2] is 23 nM; with HCT-116 [4] it was 1250 nM; in the series with NCI-H460, 690 nM; in [9], over 2000 nM. Besides, the Fold increase in the series with HCT-116 [7] is 1.47; in the series on HCT-116 [8] it was 1.34.
In the case of `CN(C)CC1Cc2cccc3c(C4=C(c5c[nH]c6ccccc56)C(=O)NC4=O)cn(c23)C1` (stereo not given), the IC50 in series [2] turned out to be 898 nM; in the series on HCT-116 [4], 770 nM; in the series with NCI-H460, 4750 nM. Further, the Fold increase is listed as 1.17 with HCT-116 [7] and 1 with HCT-116 [8].
On to `O=C1NC(=O)c2c1c1c3ccccc3ccc1c1c2c2cccc3c2n1CC(CO)C3` (stereo not given), for which the IC50 in series [2] was 72 nM; in series [3], over 2000 nM; in the series with HCT-116 [4], 940 nM; in the series with NCI-H460 it was 740 nM; in [9], over 2000 nM. The Fold increase in the series with HCT-116 [7] came out at 1.64; with HCT-116 [8], 1.14.
Take `COC(=O)CC(NCC1Cc2cccc3c(C4=C(c5c[nH]c6cc(F)ccc56)C(=O)NC4=O)cn(c23)C1)C(=O)OC` (stereo not given): the IC50 in [2] was 671 nM; in the series with HCT-116 [4], over 10000 nM; with NCI-H460, over 10000 nM.
In the case of `NC(=O)[C@@H]1CCCN1CC1Cc2cccc3c(C4=C(c5c[nH]c6cc(F)ccc56)C(=O)NC4=O)cn(c23)C1` (stereo not given in full), the values for the half-maximal inhibitory concentration (IC50) (in series [10]; in the series on HCT-116 [4]; in the series with NCI-H460) were over 2000 nM, over 10000 nM and over 10000 nM, respectively.
On to `O=C1NC(=O)C(c2cn3c4c(cccc24)CC(CCl)C3)=C1c1c[nH]c2cc(F)ccc12` (stereo not given), for which the IC50 in series [2] was 64 nM; in the series on HCT-116 [4] it was 3270 nM; in the series with NCI-H460, 5650 nM; in series [9], over 20000 nM.
Turning to `O=C1NC(=O)c2c1c1c3ccccc3[nH]c1c1c2c2cccc3c2n1C(CO)CC3` (stereo not given), the solubility in series [1] came to 570 µg/mL (≈ 1440 µM). The IC50 in series [2] came out at 18 nM; in series [3], 219 nM; with HCT-116 [4] it was 920 nM; in the series with NCI-H460 it was 820 nM; in series [9], 858 nM. The inhibition in series [5] turned out to be 65%; in series [6] it was 53%. Besides, the values for the Fold increase in the series on HCT-116 [7] and with HCT-116 [8] were 1.51 and 1.32, respectively.
On to `CNCC1Cc2cccc3c(C4=C(c5c[nH]c6cc(F)ccc56)C(=O)NC4=O)cn(c23)C1.Cl` (stereo not given), for which the IC50 in [2] stood at 8 nM; in the series on HCT-116 [4], 1730 nM; in the series with NCI-H460, 5150 nM; in series [9] it was 383 nM.
Turning to `O=C1NC(=O)c2c1c1c3ccc(F)cc3[nH]c1c1c2c2cccc3c2n1CC(CO)C3` (stereo not given), in [1], the solubility came to 890 µg/mL (≈ 2150 µM). In addition, the half-inhibitory concentration (IC50) is 22 nM in [2]; 141 nM in [3]; 360 nM with HCT-116 [4]; 430 nM in the series with NCI-H460; over 2000 nM in series [9]. The inhibition was 53% in [5] and 25% in series [6]. The figures for the Fold increase with HCT-116 [7] and in the series on HCT-116 [8] were 2.32 and 1.67, respectively.
On to `O=C1NC(=O)c2c1c1c3ccccc3[nH]c1c1c2c2cccc3c2n1CC(CO)C3` (stereo not given), for which, in series [1], the solubility came to 120 µg/mL (≈ 303 µM). For the same molecule, the IC50 in series [2] was 71 nM; in series [3] it was 217 nM; in the series with HCT-116 [4] it was 910 nM; in the series on NCI-H460, 960 nM; in series [9], over 2000 nM. The inhibition in series [5] was 55%; in series [6], 21%. Further, the Fold increase worked out at 1.95 with HCT-116 [7] and 2.04 with HCT-116 [8].
As to `O=C1NC(=O)c2c1c1c3ccccc3ccc1c1c2c2cccc3c2n1C(CO)CC3` (stereo not given), the solubility in series [1] was 2780 µg/mL (≈ 6840 µM). The concentration for half-maximal inhibition (IC50) in series [2] was 175 nM; with HCT-116 [4], 1120 nM; in the series on NCI-H460, 540 nM; in series [9], over 2000 nM. The Fold increase in the series on HCT-116 [7] stood at 1.32; in the series on HCT-116 [8], 1.17.
Consider `Cn1ccc2ccc3c(c4c(c5c6cccc7c6n(c35)CC(CO)C7)C(=O)NC4=O)c21` (stereo not given), for which the IC50 in series [2] was determined as 84 nM; in [3], 650 nM; with HCT-116 [4], 680 nM; in the series on NCI-H460, 210 nM. In addition, the Fold increase in the series on HCT-116 [7] was determined as 2.25; in the series on HCT-116 [8] it was 1.13.
